In general, EC50 refers to the concentration that produces a half-maximal response. A lower EC50 goes with higher potency in that assay. Usually CC50 stands for the concentration giving 50% cytotoxicity. A lower CC50 goes with greater toxicity to the cells. One may read the half-life as the time needed for the level to fall by half in the phase considered.

Experimental findings from ChEMBL document CHEMBL2010641, “A novel 3,4-dihydropyrimidin-2(1H)-one: HIV-1 replication inhibitors with improved metabolic stability” (Bioorg Med Chem Lett, 2012) are described below.

In data set [1] the test system is Human immunodeficiency virus 1. Kind of data set: Antiviral activity against HIV1 LAI infected in CEMx174 cells coexpressing GFP after 5 days by fluorimetry. Particulars: for EC50: Human immunodeficiency virus 1, LAI, CEMx174, 120 h. The data set is classed as functional, organism-based. Summed up:
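Cells (4000/well) pre-incubated with compound diluted in DMSO for 1 h at 37 °C, 5% CO2, then infected with HIV-1 LAI at MOI 3 and cultured 5 days at 37 °C, 5% CO2. EC50 is the concentration inhibiting viral replication by 50%. Values are geometric means of two determinations (n = 2), each within 25% of the mean.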

Data set [2] in a line: Cytotoxicity against human CEmx174 cells. In kind it is cell-based. The method, boiled down:
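CC50 is the concentration that reduces viability of uninfected cells by 50%. Reported as the geometric mean of two determinations (n = 2), each within 25% of the mean.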

Data set [3] can be described thus: Half life in human liver microsomes at 2 uM. In kind it is ADME, Microsome. Summed up: (§1)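 Compound at 2 µM final was incubated with rat or human liver microsomes (0.5 mg/mL protein) in potassium phosphate buffer with 0.2% DMSO final. Reaction was started with NADPH and stopped at 0, 5, 10, 30, 60 and 120 min. Loss of parent was measured by LC/MS (ESI quadrupole, water/acetonitrile with 0.1% formic acid gradient). Values are geometric means of n = 2.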
(In general: Microsomes from liver hold many membrane-bound enzymes, among them those of drug oxidation.)

The nature of data set [4]: Half life in rat liver microsomes at 2 uM. In kind it is ADME, Microsome. Summed up: as §1

Structures are written as SMILES. Active and inactive are the calls of the source.

In data set [1], `CCC1=C(C(=O)CCC2CCCCC2)[C@H](c2ccc(O)c(Cl)c2)NC(=O)N1` displayed an EC50 of 0.403 µM. Further, in data set [2], the 50% cytotoxic concentration (CC50) was > 10 µM. Also, the half-life at 2 µM in data set [3] was 22 min; in data set [4], 5 min.

Molecule `CCC1=C(C(=O)CCC2CCCC2)[C@H](c2ccc(O)c(Cl)c2)NC(=O)N1` came in with an EC50 in data set [1] of 0.42 µM. Moreover, in data set [2], the 50% cytotoxic concentration (CC50) is > 10 µM.

Molecule `CCC1=C(C(=O)OCC2CCCCC2)[C@H](c2ccc(O)c(Cl)c2)NC(=O)N1` returned a concentration giving a half-maximal response (EC50) in data set [1] of 0.019 µM. Besides, the half-maximal cytotoxic concentration (CC50) in data set [2] is > 10 µM. In addition, the half-life at 2 µM in data set [3] is 36 min; in data set [4], 7 min.

For `CCC1=C(C(=O)O)[C@H](c2ccc(O)c(Cl)c2)NC(=O)N1`, the outcome in data set [1] was inactive.

`CCC1=C(C(=O)CC2CCC(CC)CC2)[C@H](c2ccc(O)c(Cl)c2)NC(=O)N1` (stereo not given in full) registered an EC50 in data set [1] of 0.087 µM. For the same molecule, the half-maximal cytotoxic concentration (CC50) in data set [2] was > 10 µM. Besides, the half-life at 2 µM in data set [3] worked out at 24 min; in data set [4], 16 min.

With `CCC1=C(C(=O)OCC2CCCCC2)[C@H](c2cccc(O)c2)NC(=O)N1`, the cytotoxic concentration (CC50) in data set [2] was > 10 µM. The half-life at 2 µM amounted to 11 min in data set [3] and 1.5 min in data set [4].

For the molecule `CCC1=C(C(=O)CC2CCC(C)CC2)[C@H](c2ccc(O)c(Cl)c2)NC(=O)N1` (stereo not given in full), in data set [1], the concentration for a half-maximal effect (EC50) came to 0.48 µM. Also, in data set [2], the CC50 was > 10 µM.

As to `O=C1NC2=C(C(=O)OCC2)C(c2cccc(O)c2)N1` (stereo not given), the EC50 in data set [1] is > 10 µM. In data set [2], the CC50 is > 10 µM.

`CCC1=C(c2nc(C3CCCCC3)c[nH]2)[C@H](c2ccc(O)c(F)c2)NC(=O)N1`: the EC50 in data set [1] is > 10 µM. Besides, the CC50 in data set [2] was > 10 µM.

On to `CCC1=C(C(=O)CCc2ccccc2)[C@H](c2ccc(O)c(Cl)c2)NC(=O)N1`, for which the EC50 in data set [1] is > 10 µM. Besides, the half-maximal cytotoxic concentration (CC50) in data set [2] was > 10 µM.

Turning to `CCC1=C(C(=O)O)[C@H](c2cccc(O)c2)NC(=O)N1`, the outcome in data set [1] was inactive.

In the case of `CCC1=C(c2nc(C3CCCCC3)cs2)[C@H](c2ccc(O)c(Cl)c2)NC(=O)N1`, a half-maximal effect in data set [1] (EC50) was put at 0.078 µM. Further, in data set [2], the cytotoxic concentration (CC50) was > 10 µM. The half-life at 2 µM came out at 682 min in data set [3] and 30 min in data set [4].

As for `CCC1=C(c2nc(C3CCCCC3)co2)[C@H](c2ccc(O)c(Cl)c2)NC(=O)N1`, the concentration for a half-maximal effect (EC50) in data set [1] stood at 0.116 µM. In addition, the CC50 in data set [2] was > 10 µM. Also, the half-life at 2 µM in data set [3] amounted to 132 min; in data set [4], 54 min.

In data set [1], `CCC1=C(C(=O)CCC2CCCCCC2)[C@H](c2ccc(O)c(Cl)c2)NC(=O)N1` displayed an EC50 of 0.329 µM. For the same molecule, the 50% cytotoxic concentration (CC50) in data set [2] was > 10 µM.

On to `CCC1=C(C(=O)CC2CCCCC2)[C@H](c2ccc(O)c(Cl)c2)NC(=O)N1`, for which the concentration giving a half-maximal response (EC50) in data set [1] was found to be 0.983 µM. Moreover, the CC50 in data set [2] is > 10 µM. Moreover, the half-life at 2 µM in data set [3] was found to be 18 min; in data set [4], 7 min.

Consider `Cc1ccnc2c1NC(=O)c1cccnc1N2C1CC1` [NEVIRAPINE], for which, in data set [2], the CC50 is > 10 µM.

In data set [1], `CCC1=C(C(=O)CC2CCC(C(C)C)CC2)[C@H](c2ccc(O)c(Cl)c2)NC(=O)N1` (stereo not given in full) had a half-maximal effective concentration (EC50) of 1.4 µM. Further, in data set [2], the cytotoxic concentration (CC50) is > 10 µM.

Take `CCC1=C(C(=O)CC2CCC(OC)CC2)[C@H](c2ccc(O)c(Cl)c2)NC(=O)N1` (stereo not given in full): the concentration giving a half-maximal response (EC50) in data set [1] is > 10 µM. Besides, the 50% cytotoxic concentration (CC50) in data set [2] is > 10 µM.

For `O=C1NC2=C(C(=O)OC2)C(c2cccc(O)c2)N1` (stereo not given), the EC50 in data set [1] was > 10 µM. Moreover, the CC50 in data set [2] was > 10 µM.

Consider `CCC1=C(C(=O)CC2CCCC2)[C@H](c2ccc(O)c(Cl)c2)NC(=O)N1`, for which a half-maximal response in data set [1] (EC50) required 3.28 µM. Besides, the CC50 in data set [2] is > 10 µM.
